High-throughput results (PubChem BioAssay)
FID counter = counter-screen for HCV NS3 helicase inhibitors: DNA intercalator displacement | DNA fluorescent intercalator displacement, fluorescence | inhibition, % at 7.9 µM | 290,000 compounds, 0.17% hits | AID 1845; in the data active = inhibition above about 37%;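 note: 0% = vehicle and 100% = reference compound; higher means more ethidium bromide displaced from hairpin DNA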
SR-BI DiI-HDL act = activators of SR-BI mediated HDL lipid uptake; CHO ldlA[mSR-BI] cells, DiI-HDL uptake fluorescence, 3 h; 100 = double the neutral-control signal; activation, % at 12.5 µM; 320,000 compounds, 0.096% hits;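 active = mean replicate activation of at least 60% and every replicate at or above 60%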;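 note: 0% = median plate neutral-control signal and 100% = twice that signal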
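Test system: SR-BI-overexpressing, LDLR-lacking CHO cells; Also added: labelled HDL, 10 µg/mL; Measured by: bottom-read cell fluorescence after medium removal, ex 550/em 595 nm; Timing: 3 h uptake period with compound, 37 °C; Buffer or medium: F12, 0.5% BSA, 25 mM HEPES; Doses: single compound concentration, delivered by pin transfer.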
TMEM16A act = activators or potentiators of mouse TMEM16A chloride channel. Q8BHY3. HEK293 TMEM16A/YFP-H148Q/I152L, iodide quench fluorescence; stronger effect = lower value. B-score at 10 µM. 340,000 compounds, 0.3% hits. AID 623877;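 active = fluorescence-ratio B-score plate-corrected deviation score at least 3 library SD below zero, with starting fluorescence score within 5 deviations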;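 note: channel opened by trigger with iodide after compound preincubation; score built on the fluorescence ratio of max minus min over baseline; more negative score means more quench and so TMEM16A activation or potentiation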
ANO1 block = blocks the mouse calcium-activated chloride channel TMEM16A. HEK293 TMEM16A/YFP iodide influx fluorescence, ionomycin. Q8BHY3. 310,000 compounds, 1.2% hits. normalized B-score (activity score, 25-100; higher = stronger inhibition) at 10 µM;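 active = ratio plate-corrected score three or more library SD toward inhibition, starting fluorescence score within five deviations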;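 note: score derived from kinetic fluorescence span divided by baseline fluorescence per well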
SR-BI DiI inh = inhibitors of mouse SR-BI mediated HDL lipid uptake; Q61009; ldlA[mSR-BI] CHO cells, DiI-HDL uptake fluorescence, 3 h; inhibition, % at 12.5 µM; 320,000 compounds, 0.96% hits; AID 488896;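 active = mean replicate inhibition of at least 70% and a set share of replicates each scoring 70 or more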;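 note: 0% = median of neutral control wells and 100% = median of positive control wells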
Target sequence (Q61009 whole entry, looked up): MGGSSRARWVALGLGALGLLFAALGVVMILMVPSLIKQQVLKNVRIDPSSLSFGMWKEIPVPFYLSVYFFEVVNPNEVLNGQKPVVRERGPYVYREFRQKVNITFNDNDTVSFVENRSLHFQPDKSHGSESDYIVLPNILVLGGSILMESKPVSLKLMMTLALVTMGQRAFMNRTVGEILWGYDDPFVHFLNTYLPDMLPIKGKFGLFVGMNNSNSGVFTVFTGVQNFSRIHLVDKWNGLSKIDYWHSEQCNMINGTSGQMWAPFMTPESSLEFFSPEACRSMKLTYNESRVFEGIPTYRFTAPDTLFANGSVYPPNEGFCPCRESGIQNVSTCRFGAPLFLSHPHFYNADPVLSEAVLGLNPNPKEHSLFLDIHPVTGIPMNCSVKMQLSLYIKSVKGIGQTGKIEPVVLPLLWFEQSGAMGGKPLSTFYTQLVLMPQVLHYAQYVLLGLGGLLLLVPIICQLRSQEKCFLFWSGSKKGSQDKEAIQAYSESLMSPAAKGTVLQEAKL
Kir21 inh = inhibitors of mouse Kir2.1 inward-rectifier potassium channel; P35561; HEK293-Kir2.1, FluxOR thallium flux fluorescence; stronger effect = lower value; B-score at 10 µM; 310,000 compounds, 0.85% hits;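 active = fluorescence ratio B-score at or below minus 3 SD of library scores, with starting-brightness B-score within 2 SD, cut at about -4.2 in these data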;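 note: channel flux triggered by added potassium and thallium sulfate stimulus; B-score of peak minus minimum fluorescence over baseline after thallium stimulus; more negative B-score means stronger Kir2.1 block with less thallium influx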
hERG inh = counter-screen for Kir2.1 inhibitors: effect on human hERG; shares compounds with Kir21 inh; hERG-expressing cells, thallium flux; inhibition, % at 10 µM; 320 compounds, 20% hits; AID 2236;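 note: host cells are CHO cells stably expressing hERG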
KCNK9 inh = human KCNK9 off-target activity of Kir2.1 blockers. shares compounds with Kir21 inh. KCNK9-expressing cells, ion flux inhibition. inhibition, % at 10 µM. 320 compounds, 5% hits
Kir2-1 patch inh = blocks mouse Kir2.1 current in automated electrophysiology | shares compounds with Kir21 inh | Kir2.1 cells, automated patch-clamp current inhibition | inhibition, % at 25 µM | 320 compounds, 71% hits | AID 463252
DiI quench = counter-screen for SR-BI lipid transfer inhibitors: DiI fluorescence quenchers; shares compounds with SR-BI DiI inh; AC50, µM (highest dose often 35 µM), for inactives: at the highest dose activity change, negative = quenching; 470 compounds, 20% hits; cell-free DiI-HDL fluorescence quenching, 30 min;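 active = quenching, a falling signal, with AC50 below a set limit tied to the top valid dose, actives reach about 32 µM in these data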
TMEM16A reconf = re-confirmation of mouse TMEM16A chloride channel inhibitors. 2,300 compounds, 39% hits. inhibition, % at 10 µM. shares compounds with ANO1 block. HEK293 TMEM16A/YFP-H148Q, iodide quench fluorescence; ionomycin added to raise cell calcium;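 active = mean duplicate percent inhibition, scaled so buffer wells are 0 and the reference blocker 100, over three buffer SD above buffer mean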
TMEM16A Ca cntr = counter-screen for TMEM16A inhibitors: effect on calcium mobilization; shares compounds with ANO1 block; TMEM16A/YFP HEK293, Fluo4 calcium mobilization; calcium response (% of ionomycin), % at 10 µM; AID 652231; 2,300 compounds, 2% hits;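 active = duplicate-averaged calcium signal over 20% of the ionomycin maximum, relative to buffer baseline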;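 note: each well's signal is peak minus trough fluorescence divided by its pre-addition baseline; 0% = buffer wells and 100% = ionomycin wells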
YFP-HEK293 quench = parental YFP-HEK293 iodide quench counter-screen activity; 2,300 tested, under 10 active; ionomycin; shares compounds with ANO1 block; YFP ratio F(max-min)/F0 at 10 µM;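 active = yellow fluorescent protein signal ratio exceeding the buffer control mean by over 5 SD of those controls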;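 note: ratio is mean of duplicate wells from kinetic YFP trace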
ClC-1 rat inh = rat ClC-1 inhibition, TMEM16A specificity screen. shares compounds with ANO1 block. CHO ClC-1-YFP, iodide influx fluorescence quench; iodide control reads 0, buffer control 100. ratio percent, % at 10 µM. 2,300 tested, under 10 active. AID 652236;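 active = duplicate-mean ratio percent above the mean of iodide-only control wells, which defines zero, plus 5 of their SD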;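 note: higher percent means stronger block of ClC-1 iodide influx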
An asterisk follows results filed as active; i = inactive; x = no result shown. Most compounds without a hit are left out; they make up all but 3% or so of the library. Unless noted, the rule behind the calls is not given here.

SMILES	FID counter	SR-BI DiI-HDL act	TMEM16A act	ANO1 block	SR-BI DiI inh	Kir21 inh	hERG inh	KCNK9 inh	Kir2-1 patch inh	others
c1cc(CN2CCCCC2)cc(OCCCNc2nc3ccccc3s2)c1	x	-38	i	i	38	-7.3*	i	i	48%*
Cc1c(Cl)cccc1S(=O)(=O)N1CCC(C(=O)NNC(=O)C2CC2)CC1	-4	-45	i	i	45	-0.55	x	x	x	DiI quench=-1%
O=C(Nc1cc(Cl)cc(Cl)c1)c1cccc(OC(F)F)c1	7	-74	i	100*	74*	4.3	i	45%*	i	TMEM16A reconf=43%*;TMEM16A Ca cntr=i;YFP-HEK293 quench=-1.4;ClC-1 rat inh=-26
Cc1ccn(CCC(=O)N2CCc3ccccc32)n1	-9	x	i	i	-50	-0.53	x	x	x
CCCC(=O)Nc1ccc2c(c1)Cc1ccccc1-2	-11	-14	i	i	14	0	x	x	x
Cc1ccc(Nc2cc(C)nc3c(C)cccc23)cc1	2	10	i	i	-10	-8.7*	i	i	61%*
Cc1ccc(N(Cc2ccccc2)C(=O)c2ccc(F)c(S(=O)(=O)N3CCOCC3)c2)cc1	x	-2	i	i	2	0.63	x	x	x
CCCCCN(C(=O)CCC(=O)OCC(=O)N1C(C)CCCC1C)c1c(N)n(CCCC)c(=O)[nH]c1=O (stereo unspecified)	-44	9	i	i	-9	1.9	x	x	x
COc1ccccc1NC(=O)CN1CCN(CC(=O)Nc2ccc(OCc3ccccc3)cc2)CC1	-3	-41	i	i	41	-1.1	x	x	x	DiI quench=-2%
CCCc1ccccc1OCCNS(=O)(=O)c1cc2c(cc1C)OCC(=O)N2	-28	10	i	i	-10	-6.5*	i	i	i
COc1ccc(C(=O)NC(=S)Nc2cccc(S(=O)(=O)N3CCOCC3)c2)cc1	-18	-40	i	25*	40	2.9	x	x	x	TMEM16A reconf=i;TMEM16A Ca cntr=i;YFP-HEK293 quench=-0.96;ClC-1 rat inh=-8
CCCCOc1c(Br)cc(/C=N/O)cc1OCC	-9	-28	i	i	28	-7.3*	i	i	11%*
CCCCCCCn1c(=N)n(CC(O)c2ccco2)c2ccccc21 (stereo unspecified)	34	-1	i	i	1	-5.9*	70%*	i	i
CNc1nc(-c2ccc3c(c2)CCN3C(=O)c2ccc(F)cc2)cs1	-11	-40	i	x	40	x	x	x	x	DiI quench=-16%
COc1cc(OC)cc(C(=O)N[C@H](C(=O)OCC(=O)c2ccc3c(c2)NC(=O)CO3)C(C)C)c1	-23	16	i	i	-16	-0.26	x	x	x	DiI quench=6%
CN(CC(=O)Nc1ccc(F)cc1)C(=O)c1cccc(NS(=O)(=O)c2ccccc2)c1	x	-7	i	x	7	x	x	x	x
CCS(=O)(=O)N1CCC(NC(=O)C(Cc2cc(OC)ccc2OC)NC(C)=O)CC1 (stereo unspecified)	-17	34	i	i	-34	1.9	i	i	i
Cc1cc(Cl)cc(Br)c1OCCCNCC(C)O (stereo unspecified)	11	8	i	i	-8	-9.3*	i	i	39%*
CSCc1ccc(C(=O)N2CCCC(Nc3ccc(F)cc3)C2)o1 (stereo unspecified)	-23	-11	i	i	11	-5.7*	i	i	29%*
COc1ccc(CCN2CCCC(CN(C)Cc3cccc(OC)c3)C2)cc1 (stereo unspecified)	23	19	i	i	-19	-9.5*	i	i	37%*
Cc1ccc(C)c(S(=O)(=O)C(C#N)c2nc3ccccc3nc2N2CCCC2)c1 (stereo unspecified)	-1	14	i	i	-14	-0.54	x	x	x	TMEM16A reconf=i;TMEM16A Ca cntr=i;YFP-HEK293 quench=-0.73;ClC-1 rat inh=-8
CCOC(=O)C(=CNc1ccc(NC2=NCC(C)(C)S2)cc1)C(=O)OCC	-1	-11	i	i	11	-7*	i	i	22%*
O=C(COC(=O)c1ccc(F)c(S(=O)(=O)N2CCOCC2)c1)NCCc1ccccc1	x	6	i	i	-6	-0.65	x	x	x
Cc1cc(SCC(=O)OCC(=O)N2CCCC2=O)c(C)cc1Br	x	4	i	i	-4	6.5	i	i	i
CCC(C)NCCOCCOc1ccccc1-c1ccccc1 (stereo unspecified)	25	18	i	i	-18	-6.2*	i	i	35%*
SMILES	FID counter	SR-BI DiI-HDL act	TMEM16A act	ANO1 block	SR-BI DiI inh	Kir21 inh	hERG inh	KCNK9 inh	Kir2-1 patch inh	others
CN1C(=O)c2ccccc2NC(=O)[C@]12O[C@@H]2c1cccc(O)c1	x	5	i	i	-5	-1.2	x	x	x	TMEM16A reconf=i;TMEM16A Ca cntr=i;YFP-HEK293 quench=-0.55;ClC-1 rat inh=-8
Cc1ccc(S(=O)(=O)Oc2ccccc2/C=N/N=C(N)N)cc1	13	17	i	i	-17	-11*	61%*	i	i
COc1cc(C)ccc1OCCCCNCc1ccccc1	5	8	i	i	-8	-5.8*	i	i	37%*
O=C(N/N=C/c1cccc(Oc2ccccc2)c1)c1cccc(O)c1	-26	-31	i	i	31	-8.1*	i	i	41%*
O=C(c1ccc(S(=O)(=O)NCc2ccco2)cc1)N1CCN(Cc2ccccc2)CC1	-19	-65	i	i	65	-1.6	x	x	x	DiI quench=0%
Cc1ccccc1Cn1c(=N)n(CC(O)c2ccco2)c2ccccc21 (stereo unspecified)	14	23	i	i	-23	-5.9*	50%*	i	i
CCOc1ccc(NC(=O)CN2CCN(CC(=O)Nc3ccc(Cl)c(C(F)(F)F)c3)CC2)cc1	4	-37	i	i	37	1.7	x	x	x	DiI quench=1%
COc1ccc(CNC/C=C/c2ccccc2)cc1	3	19	i	i	-19	-12*	i	i	78%*
